ChEMBL document CHEMBL3098111, “Discovery of 2,5-diarylnicotinamides as selective orexin-2 receptor antagonists (2-SORAs)” (Bioorg Med Chem Lett, 2013)
Calls of active or inactive are those of the source. The calls are words filed in the database; no cut-off is given here.

How the values were obtained:
[1] = biological target: GABA-A receptor; alpha-1/beta-3/gamma-2 (Homo sapiens) (UniProt P14867+P18507+P28472); experiment: Inhibition of human GABA alpha1beta3gamma2 receptor muscimol binding site at 10 uM relative to control; type: protein-complex assay
[2] = biological target: Endothelin receptor type B (Homo sapiens) (UniProt P24530); experiment: Inhibition of human ETB receptor at 10 uM relative to control
[3] = biological target: D(4) dopamine receptor (Homo sapiens) (UniProt P21917); experiment: Inhibition of human dopamine D4.4 receptor at 10 uM relative to control
[4] = biological target: T1, D(3) dopamine receptor (Homo sapiens, UniProt P35462); experiment: Inhibition of human dopamine D3 receptor at 1 uM relative to control
[5] = biological target: Gastrin/cholecystokinin type B receptor (Homo sapiens) (UniProt P32239); experiment: Inhibition of human CCKB receptor at 10 uM relative to control
[6] = biological target: C-C chemokine receptor type 5 (Homo sapiens) (UniProt P51681); experiment: Inhibition of human CCR5 at 10 uM relative to control
[7] = biological target: Cannabinoid receptor 1 (Homo sapiens) (UniProt P21554); experiment: Inhibition of human CB1 receptor at 10 uM relative to control
[8] = biological target: Cannabinoid receptor 2 (Homo sapiens) (UniProt P34972); experiment: Inhibition of human CB2 receptor at 10 uM relative to control
[9] = biological target: Calcitonin gene-related peptide type 1 receptor (Homo sapiens) (UniProt Q16602); experiment: Inhibition of human CGRP1 at 10 uM relative to control
[10] = biological target: Beta-2 adrenergic receptor (Homo sapiens) (UniProt P07550); experiment: Inhibition of human beta2 adrenergic receptor at 10 uM relative to control
[11] = biological target: Alpha-2A adrenergic receptor (Homo sapiens) (UniProt P08913); experiment: Inhibition of human alpha2A adrenergic receptor at 10 uM relative to control
[12] = biological target: Adrenergic receptor alpha-2 (Rattus norvegicus) (UniProt P22086+P19328+P22909); experiment: Inhibition of rat alpha2 adrenergic receptor at 10 uM relative to control
[13] = biological target: Adenosine receptor A1 (Homo sapiens) (UniProt P30542); experiment: Inhibition of human adenosine A1 receptor at 10 uM relative to control
[14] = biological target: Mitogen-activated protein kinase 3 (Homo sapiens) (UniProt P27361); experiment: Inhibition of human MAPK3 at 100 uM relative to control
[15] = biological target: Nitric oxide synthase 1 (Rattus norvegicus) (UniProt P29476); experiment: Inhibition of rat nNOS at 10 uM relative to control
[16] = biological target: T1, D(3) dopamine receptor; experiment: Inhibition of human dopamine D3 receptor at 10 uM relative to control
[17] = tested on: Rattus norvegicus; experiment: Antiinsomnic activity in rat EEG model assessed as increase in delta sleep time at 15 mg/kg, po; type: functional, organism-based; set-up: dose 15 mg/kg
Method in brief: (§1)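 Rats with EEG telemetry given 15 mg/kg orally during their active period, vehicle 20% Vitamin E TPGS in water. Sleep architecture (active wake, light sleep, delta and REM sleep) scored from EEG.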

[18] = tested on: Rattus norvegicus; experiment: Antiinsomnic activity in rat EEG model assessed as decrease in light sleep time at 15 mg/kg, po; type: functional, organism-based; set-up: dose 15 mg/kg; method in brief: as §1
[19] = species: Rattus norvegicus; experiment: Inhibition of rat GABA transporter at 10 uM relative to control
[20] = biological target: Thyrotropin-releasing hormone receptor (Rattus norvegicus) (UniProt Q01717); experiment: Inhibition of rat TRH receptor at 10 uM relative to control
[21] = biological target: Somatostatin receptor type 5 (Homo sapiens) (UniProt P35346); experiment: Inhibition of human SST5 receptor at 10 uM relative to control
[22] = biological target: Somatostatin receptor type 1 (Homo sapiens) (UniProt P30872); experiment: Inhibition of human SST1 receptor at 10 uM relative to control
[23] = biological target: 5-hydroxytryptamine receptor 3A (Homo sapiens) (UniProt P46098); experiment: Inhibition of human 5-HT3 receptor at 10 uM relative to control
[24] = biological target: T2, 5-hydroxytryptamine receptor 2B (Homo sapiens, UniProt P41595); experiment: Inhibition of human 5-HT2B receptor at 0.1 uM relative to control
[25] = biological target: T2, 5-hydroxytryptamine receptor 2B; experiment: Inhibition of human 5-HT2B receptor at 10 nM relative to control
[26] = biological target: 5-hydroxytryptamine receptor 1B (Rattus norvegicus) (UniProt P28564); experiment: Inhibition of rat 5-HT1B receptor at 0.1 uM relative to control
[27] = biological target: 5-hydroxytryptamine receptor 1B (Rattus norvegicus) (UniProt P28564); experiment: Inhibition of rat 5-HT1B receptor at 1 uM relative to control
[28] = biological target: T3, 5-hydroxytryptamine receptor 1A (Homo sapiens) (UniProt P08908); experiment: Inhibition of human 5-HT1A receptor at 1 uM relative to control
T3 sequence (whole entry): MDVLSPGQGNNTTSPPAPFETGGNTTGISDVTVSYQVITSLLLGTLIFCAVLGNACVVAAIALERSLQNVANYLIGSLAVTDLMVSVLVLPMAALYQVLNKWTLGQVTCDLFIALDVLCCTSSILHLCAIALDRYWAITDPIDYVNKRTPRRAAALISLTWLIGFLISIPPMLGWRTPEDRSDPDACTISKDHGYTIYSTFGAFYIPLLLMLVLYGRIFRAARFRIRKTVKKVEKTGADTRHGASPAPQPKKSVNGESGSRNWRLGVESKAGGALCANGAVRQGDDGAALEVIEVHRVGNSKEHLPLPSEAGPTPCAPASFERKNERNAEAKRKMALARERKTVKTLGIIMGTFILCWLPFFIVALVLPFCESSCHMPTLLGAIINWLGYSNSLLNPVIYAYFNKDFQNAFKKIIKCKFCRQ

[29] = biological target: Prostaglandin F2-alpha receptor (Homo sapiens) (UniProt P43088); experiment: Inhibition of human prostanoid FP receptor at 10 uM relative to control
[30] = biological target: Prostaglandin E2 receptor EP3 subtype (Homo sapiens) (UniProt P43115); experiment: Inhibition of human prostanoid EP3 receptor at 10 uM relative to control
[31] = biological target: Small conductance calcium-activated potassium channel (Rattus norvegicus) (UniProt P70604+P70606+P70605); experiment: Inhibition of rat potassium channel [SKCA] at 10 uM relative to control; type: protein assay
[32] = biological target: Nociceptin receptor (Homo sapiens) (UniProt P41146); experiment: Inhibition of human ORL1 receptor at 10 uM relative to control
[33] = biological target: Delta-type opioid receptor (Homo sapiens) (UniProt P41143); experiment: Inhibition of human delta opioid receptor at 10 uM relative to control
[34] = species: Homo sapiens; experiment: Inhibition of human nicotinic acetylcholine receptor at 10 uM relative to control
[35] = biological target: Muscarinic acetylcholine receptor M3 (Homo sapiens) (UniProt P20309); experiment: Inhibition of human muscarinic M3 receptor at 10 uM relative to control
[36] = biological target: Histamine H3 receptor (Homo sapiens) (UniProt Q9Y5N1); experiment: Inhibition of human histamine H3 receptor at 10 uM relative to control
[37] = species: Rattus norvegicus; experiment: Inhibition of rat AMPA receptor at 10 uM relative to control
[38] = biological target: Vasoactive intestinal polypeptide receptor 1 (Homo sapiens) (UniProt P32241); experiment: Inhibition of human VIP1 receptor at 10 uM relative to control
Chain of Vasoactive intestinal polypeptide receptor 1 (Homo sapiens) (P32241 whole entry, looked up): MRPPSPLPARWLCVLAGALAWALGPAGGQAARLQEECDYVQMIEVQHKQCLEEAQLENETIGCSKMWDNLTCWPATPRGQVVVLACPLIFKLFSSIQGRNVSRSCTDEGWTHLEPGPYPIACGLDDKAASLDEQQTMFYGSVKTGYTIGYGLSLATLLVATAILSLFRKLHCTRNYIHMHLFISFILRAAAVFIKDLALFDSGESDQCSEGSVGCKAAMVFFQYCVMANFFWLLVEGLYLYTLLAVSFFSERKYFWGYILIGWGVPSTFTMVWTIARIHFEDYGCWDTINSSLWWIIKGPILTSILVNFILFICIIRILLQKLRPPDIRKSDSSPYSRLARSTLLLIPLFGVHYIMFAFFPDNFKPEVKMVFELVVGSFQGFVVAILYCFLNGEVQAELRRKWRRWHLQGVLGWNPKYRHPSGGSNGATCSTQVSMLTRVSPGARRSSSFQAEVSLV

T2 sequence (P41595 whole entry): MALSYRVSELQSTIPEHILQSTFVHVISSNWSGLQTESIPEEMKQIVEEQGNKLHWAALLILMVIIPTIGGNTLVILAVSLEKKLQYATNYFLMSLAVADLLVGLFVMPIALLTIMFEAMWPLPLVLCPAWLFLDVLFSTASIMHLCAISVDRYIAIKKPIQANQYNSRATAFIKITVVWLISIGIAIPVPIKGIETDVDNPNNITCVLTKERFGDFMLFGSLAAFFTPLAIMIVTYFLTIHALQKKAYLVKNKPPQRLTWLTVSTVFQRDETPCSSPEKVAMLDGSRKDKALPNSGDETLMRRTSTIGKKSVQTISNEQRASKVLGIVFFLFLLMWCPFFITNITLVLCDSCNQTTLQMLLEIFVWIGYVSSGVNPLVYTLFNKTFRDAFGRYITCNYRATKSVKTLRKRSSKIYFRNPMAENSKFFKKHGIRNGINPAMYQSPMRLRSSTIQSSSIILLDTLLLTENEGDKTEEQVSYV
T1 sequence (P35462 whole entry): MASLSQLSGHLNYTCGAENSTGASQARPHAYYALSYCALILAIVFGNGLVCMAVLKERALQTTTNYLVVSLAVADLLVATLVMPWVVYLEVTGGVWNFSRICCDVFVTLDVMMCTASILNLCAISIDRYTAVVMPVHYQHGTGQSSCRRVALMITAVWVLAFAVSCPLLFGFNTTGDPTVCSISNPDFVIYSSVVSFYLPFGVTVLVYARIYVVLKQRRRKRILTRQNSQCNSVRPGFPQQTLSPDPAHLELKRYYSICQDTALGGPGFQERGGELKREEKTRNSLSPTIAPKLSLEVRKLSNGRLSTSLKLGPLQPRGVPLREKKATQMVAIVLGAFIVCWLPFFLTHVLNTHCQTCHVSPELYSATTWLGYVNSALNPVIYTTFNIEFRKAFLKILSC
Chain of 5-hydroxytryptamine receptor 1B (Rattus norvegicus) (P28564 whole entry): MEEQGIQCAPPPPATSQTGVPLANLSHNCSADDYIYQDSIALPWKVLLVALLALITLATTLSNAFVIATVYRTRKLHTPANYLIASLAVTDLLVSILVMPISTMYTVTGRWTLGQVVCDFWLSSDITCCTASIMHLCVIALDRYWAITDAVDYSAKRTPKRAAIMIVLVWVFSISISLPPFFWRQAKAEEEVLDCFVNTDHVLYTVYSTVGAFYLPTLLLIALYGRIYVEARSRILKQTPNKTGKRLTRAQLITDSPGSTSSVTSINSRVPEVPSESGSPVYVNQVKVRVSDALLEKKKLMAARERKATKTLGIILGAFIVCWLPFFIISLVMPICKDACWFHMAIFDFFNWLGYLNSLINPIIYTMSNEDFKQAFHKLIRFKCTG
Chain of Thyrotropin-releasing hormone receptor (Rattus norvegicus) (Q01717 whole entry): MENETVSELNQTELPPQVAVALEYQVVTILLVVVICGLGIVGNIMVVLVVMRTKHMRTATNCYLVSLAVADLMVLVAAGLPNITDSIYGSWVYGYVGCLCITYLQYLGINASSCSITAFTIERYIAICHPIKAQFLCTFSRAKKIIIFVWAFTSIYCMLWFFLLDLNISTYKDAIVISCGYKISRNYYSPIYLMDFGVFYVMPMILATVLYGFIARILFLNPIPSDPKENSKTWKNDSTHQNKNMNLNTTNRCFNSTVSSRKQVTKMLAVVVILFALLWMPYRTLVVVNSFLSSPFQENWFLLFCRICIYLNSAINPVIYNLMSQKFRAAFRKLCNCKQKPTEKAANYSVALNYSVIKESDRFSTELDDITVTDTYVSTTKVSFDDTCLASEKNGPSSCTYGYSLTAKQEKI
Chain of Prostaglandin E2 receptor EP3 subtype (Homo sapiens) (P43115 whole entry): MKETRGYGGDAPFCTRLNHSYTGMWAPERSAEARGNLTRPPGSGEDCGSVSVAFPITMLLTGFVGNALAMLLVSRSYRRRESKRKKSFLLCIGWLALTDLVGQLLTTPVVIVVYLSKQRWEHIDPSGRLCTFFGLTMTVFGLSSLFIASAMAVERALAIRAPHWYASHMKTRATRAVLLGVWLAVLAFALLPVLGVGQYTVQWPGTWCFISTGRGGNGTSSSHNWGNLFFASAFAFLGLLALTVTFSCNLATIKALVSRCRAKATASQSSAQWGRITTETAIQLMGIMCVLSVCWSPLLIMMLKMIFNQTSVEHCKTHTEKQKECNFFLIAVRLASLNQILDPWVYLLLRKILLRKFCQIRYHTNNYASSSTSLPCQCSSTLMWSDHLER
Chain of Delta-type opioid receptor (Homo sapiens) (P41143 whole entry): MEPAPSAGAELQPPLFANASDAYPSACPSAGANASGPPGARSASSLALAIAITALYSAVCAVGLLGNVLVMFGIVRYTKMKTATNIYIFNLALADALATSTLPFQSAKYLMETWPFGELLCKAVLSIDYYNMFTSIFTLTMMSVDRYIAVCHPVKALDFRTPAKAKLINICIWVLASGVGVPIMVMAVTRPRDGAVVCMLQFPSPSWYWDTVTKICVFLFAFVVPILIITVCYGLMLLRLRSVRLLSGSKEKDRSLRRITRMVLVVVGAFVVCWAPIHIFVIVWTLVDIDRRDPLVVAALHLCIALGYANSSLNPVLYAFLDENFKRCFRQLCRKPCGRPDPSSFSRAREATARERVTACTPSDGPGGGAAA
Chain of Prostaglandin F2-alpha receptor (Homo sapiens) (P43088 whole entry): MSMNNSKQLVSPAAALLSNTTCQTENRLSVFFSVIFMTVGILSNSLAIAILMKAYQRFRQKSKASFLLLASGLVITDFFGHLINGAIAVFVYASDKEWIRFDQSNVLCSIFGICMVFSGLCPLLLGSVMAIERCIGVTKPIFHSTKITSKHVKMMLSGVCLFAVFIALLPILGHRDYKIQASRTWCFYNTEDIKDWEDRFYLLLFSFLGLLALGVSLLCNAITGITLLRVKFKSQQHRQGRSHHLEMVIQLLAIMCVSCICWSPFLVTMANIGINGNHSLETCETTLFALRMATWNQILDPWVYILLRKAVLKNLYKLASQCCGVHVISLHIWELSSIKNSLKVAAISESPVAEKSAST
Chain of Cannabinoid receptor 2 (Homo sapiens) (P34972 whole entry): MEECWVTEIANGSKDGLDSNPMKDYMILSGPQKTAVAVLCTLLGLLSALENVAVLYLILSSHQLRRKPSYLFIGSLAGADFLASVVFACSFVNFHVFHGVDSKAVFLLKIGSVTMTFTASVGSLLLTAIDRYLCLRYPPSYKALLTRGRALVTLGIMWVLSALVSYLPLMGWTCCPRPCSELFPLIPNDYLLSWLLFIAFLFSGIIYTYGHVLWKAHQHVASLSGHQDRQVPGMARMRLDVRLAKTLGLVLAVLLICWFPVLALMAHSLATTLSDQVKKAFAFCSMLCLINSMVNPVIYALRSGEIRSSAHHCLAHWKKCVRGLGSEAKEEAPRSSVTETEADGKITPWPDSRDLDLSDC
Chain of D(4) dopamine receptor (Homo sapiens) (P21917 whole entry): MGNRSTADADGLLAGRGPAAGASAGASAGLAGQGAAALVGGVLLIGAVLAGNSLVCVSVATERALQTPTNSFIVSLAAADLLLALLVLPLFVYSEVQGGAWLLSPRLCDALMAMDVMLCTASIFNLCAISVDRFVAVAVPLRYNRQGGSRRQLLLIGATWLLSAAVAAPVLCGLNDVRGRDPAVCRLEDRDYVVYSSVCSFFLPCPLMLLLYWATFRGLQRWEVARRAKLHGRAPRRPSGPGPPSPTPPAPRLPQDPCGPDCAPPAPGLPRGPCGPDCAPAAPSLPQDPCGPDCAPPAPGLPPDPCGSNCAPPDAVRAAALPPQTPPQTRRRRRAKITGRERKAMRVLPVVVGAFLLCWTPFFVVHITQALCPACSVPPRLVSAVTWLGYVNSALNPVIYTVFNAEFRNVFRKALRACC
Chain of Endothelin receptor type B (Homo sapiens) (P24530 whole entry): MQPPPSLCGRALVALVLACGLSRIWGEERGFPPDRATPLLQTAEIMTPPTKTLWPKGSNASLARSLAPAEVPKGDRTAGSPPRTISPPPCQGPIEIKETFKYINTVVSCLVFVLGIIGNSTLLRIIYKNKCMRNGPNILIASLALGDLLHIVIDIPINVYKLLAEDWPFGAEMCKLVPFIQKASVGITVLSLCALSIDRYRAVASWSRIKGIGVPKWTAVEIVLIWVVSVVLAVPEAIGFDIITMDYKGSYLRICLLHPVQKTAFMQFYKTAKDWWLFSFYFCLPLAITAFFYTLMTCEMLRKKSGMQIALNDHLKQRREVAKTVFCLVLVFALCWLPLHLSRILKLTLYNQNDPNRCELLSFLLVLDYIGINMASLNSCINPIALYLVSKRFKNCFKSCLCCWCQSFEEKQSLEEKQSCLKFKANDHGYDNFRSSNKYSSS
Chain of Calcitonin gene-related peptide type 1 receptor (Homo sapiens) (Q16602 whole entry): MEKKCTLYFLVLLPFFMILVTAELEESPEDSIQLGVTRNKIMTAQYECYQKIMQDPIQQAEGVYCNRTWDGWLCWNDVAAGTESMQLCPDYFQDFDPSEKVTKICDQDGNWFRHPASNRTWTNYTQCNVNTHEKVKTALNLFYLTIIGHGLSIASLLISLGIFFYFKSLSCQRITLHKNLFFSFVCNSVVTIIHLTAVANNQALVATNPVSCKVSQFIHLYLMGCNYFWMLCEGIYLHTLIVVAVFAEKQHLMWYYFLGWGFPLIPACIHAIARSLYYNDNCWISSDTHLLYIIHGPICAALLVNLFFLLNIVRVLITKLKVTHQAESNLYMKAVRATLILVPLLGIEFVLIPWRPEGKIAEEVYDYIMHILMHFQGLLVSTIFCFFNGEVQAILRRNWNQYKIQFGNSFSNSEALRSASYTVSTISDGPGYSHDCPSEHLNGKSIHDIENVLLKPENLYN

inhibition [1]: 39% | inhibition [2]: 8% | inhibition [3]: 3% | inhibition [4]: 19% | inhibition [5]: -4% | inhibition [6]: 11% | inhibition [7]: 10% | inhibition [8]: 2% | inhibition [9]: -10% | inhibition [10]: 23% | inhibition [11]: 19% | inhibition [12]: 37% | inhibition [13]: 22% | inhibition [14]: 10% | inhibition [15]: -1% | inhibition [16]: 51% | inhibition [19]: 3% | inhibition [20]: -3% | inhibition [21]: 14% | inhibition [22]: 14% | inhibition [23]: -3% | inhibition [24]: 6% | inhibition [25]: 6% | inhibition [26]: 9% | inhibition [27]: 30% | inhibition [28]: 41% | inhibition [29]: 19% | inhibition [30]: 19% | inhibition [31]: 9% | inhibition [32]: 9% | inhibition [33]: 8% | inhibition [34]: -1% | inhibition [35]: -2% | inhibition [36]: -3% | inhibition [37]: 9% | inhibition [38]: 6%
Compound: COc1ccc(CNC(=O)c2cc(-c3cc(Cl)cc(Cl)c3)cnc2-c2cccnc2)cc1OC
Activity [17]: Active | Activity [18]: Active
